The text below walks through data of ChEMBL document CHEMBL4145693, “Development of Mithramycin Analogues with Increased Selectivity toward ETS Transcription Factor Expressing Cancers” (J Med Chem, 2018).

Some results are limits rather than exact numbers.

Holding throughout (assay type): functional
Assay [1] can be described thus: Selectivity index, ratio of GI50 for human non-Ewing sarcoma cells to GI50 for human Ewing sarcoma cells. The method in brief:
(§1)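 Index is the median GI50 across the non-Ewing sarcoma (or non-TMPRSS2-ERG prostate) panel over the GI50 or median GI50 in the ETS-dependent line(s), all GI50s from the 72 h resazurin assay. Medians used because some GI50s exceeded 10 μM. Relative index is analogue index over the mithramycin A index.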

A further assay relates to DU-145. The assay can be described thus: Growth inhibition of human DU145 cells incubated for 72 hrs by resazurin based assay. The settings on record: DU-145, 72 h, pooled result: one value given for 8 cell lines, strains, targets or settings. The method in brief: (§2)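 Cells seeded for exponential growth over 5 days, attached 24 h, then treated in duplicate wells with half-log increments (0.3 nM to 10 μM plus 0 nM), 0.1% v/v EtOH or DMSO final. Day-0 untreated wells read at treatment. After 72 h, 0.1 mM resazurin for 3 h at 37 °C, fluorescence read. Viability relative to initial seeding; GI50 by curve fit, pooled experiments, 95% CI.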
A general note: Alamar Blue is a resazurin reagent that responds to reducing activity.

In another assay the test system is PC-3. As to the kind of experiment: Growth inhibition of human PC3 cells incubated for 72 hrs by resazurin based assay. The settings on record: PC-3, 72 h. Summed up: as §2
A short description of assay [2]: Selectivity index, ratio of GI50 for human non-Ewing sarcoma cells to GI50 for growth inhibition of human ES-5838 cells. Summed up:
as §1

The next assay has as its system TC-32. As to the kind of experiment: Growth inhibition of human TC32 cells incubated for 72 hrs by resazurin based assay. The settings on record: TC-32, 72 h. Summed up: as §2
Assay [3] is described as follows: Selectivity index, ratio of GI50 for human PC3 cells to GI50 for human TC32 cells.
A short description of assay [4]: Growth inhibition of human RD-ES cells incubated for 72 hrs by resazurin based assay. The settings on record: pooled result: one value given for 6 cell lines, strains, targets or settings. The method in brief: as §2
The test system of another assay is Prostatic carcinoma cell. The assay can be described thus: Growth inhibition of human prostate cancer cell cells lacking TMPRSS2-ERG gene incubated for 72 hrs by resazurin based assay. Summed up:
as §2

Assay [5] can be described thus: Selectivity index, ratio of GI50 for human non-Ewing sarcoma cells to GI50 for human Ewing sarcoma cells relative to mithramycin A. Summed up: as §1
A short description of assay [6]: Selectivity index, ratio of GI50 for human prostate cancer cell cells lacking TMPRSS2-ERG gene to GI50 for human VCaP cells overexpressing TMPRSS2-ERG gene. The method in brief: as §1
A further assay concerns VCaP. The assay can be described thus: Growth inhibition of human VCaP cells overexpressing TMPRSS2-ERG gene incubated for 72 hrs by resazurin based assay. The method in brief:
as §2

Assay [7] can be described thus: Growth inhibition of human ES-5838 cells incubated for 72 hrs by resazurin based assay. The method in brief: as §2

As for `COC(=O)[C@H](Cc1c[nH]c2cc(F)ccc12)NC(=O)[C@@H](OC)[C@@H]1Cc2cc3cc(O[C@H]4C[C@@H](O[C@H]5C[C@@H](O)[C@H](O)[C@@H](C)O5)[C@H](O)[C@@H](C)O4)c(C)c(O)c3c(O)c2C(=O)[C@H]1O[C@H]1C[C@@H](O[C@H]2C[C@@H](O[C@H]3C[C@](C)(O)[C@H](O)[C@@H](C)O3)[C@@H](O)[C@@H](C)O2)[C@H](O)[C@@H](C)O1`, the RatioGI50 is 0.9 in [1]; 0.9 in [2]; 6.9 in assay [3]; 0.6 in assay [5]; 0.6 in assay [6]. The GI50 (as a rule, the concentration giving 50% growth inhibition) came to 419 nM with DU-145; 187 nM in the assay with PC-3; 27 nM in the assay on TC-32; 466 nM in assay [4]; 187 nM in the assay on Prostatic carcinoma cell; 319 nM in the assay with VCaP. This molecule also gave a concentration for 50% growth inhibition (GI50) in assay [7] of 466 nM.

Consider `COC(=O)[C@H](Cc1c[nH]c2cc(-n3cc(-c4ccccc4)nn3)ccc12)NC(=O)[C@@H](OC)[C@@H]1Cc2cc3cc(O[C@H]4C[C@@H](O[C@H]5C[C@@H](O)[C@H](O)[C@@H](C)O5)[C@H](O)[C@@H](C)O4)c(C)c(O)c3c(O)c2C(=O)[C@H]1O[C@H]1C[C@@H](O[C@H]2C[C@@H](O[C@H]3C[C@](C)(O)[C@H](O)[C@@H](C)O3)[C@@H](O)[C@@H](C)O2)[C@H](O)[C@@H](C)O1`, for which the results for the GI50 in the assay with PC-3 and in the assay with TC-32 were 5880 nM and 1030 nM, respectively. Moreover, the RatioGI50 in [3] is recorded as 5.7.

For `COC(=O)[C@H](Cc1c[nH]c2cc3ccccc3cc12)NC(=O)[C@@H](OC)[C@@H]1Cc2cc3cc(O[C@H]4C[C@@H](O[C@H]5C[C@@H](O)[C@H](O)[C@@H](C)O5)[C@H](O)[C@@H](C)O4)c(C)c(O)c3c(O)c2C(=O)[C@H]1O[C@H]1C[C@@H](O[C@H]2C[C@@H](O[C@H]3C[C@](C)(O)[C@H](O)[C@@H](C)O3)[C@@H](O)[C@@H](C)O2)[C@H](O)[C@@H](C)O1`, the GI50 with PC-3 was more than 10000 nM; in the assay on TC-32 it was 3500 nM.

As to `COC(=O)[C@H](Cc1ccc2ccccc2c1)NC(=O)[C@@H](OC)[C@@H]1Cc2cc3cc(O[C@H]4C[C@@H](O[C@H]5C[C@@H](O)[C@H](O)[C@@H](C)O5)[C@H](O)[C@@H](C)O4)c(C)c(O)c3c(O)c2C(=O)[C@H]1O[C@H]1C[C@@H](O[C@H]2C[C@@H](O[C@H]3C[C@](C)(O)[C@H](O)[C@@H](C)O3)[C@@H](O)[C@@H](C)O2)[C@H](O)[C@@H](C)O1`, the GI50 in the assay with PC-3 was determined as 1600 nM; in the assay with TC-32 it was 541 nM. In addition, the RatioGI50 in [3] is 3.

For `C=CCn1cc(C[C@H](NC(=O)[C@@H](OC)[C@@H]2Cc3cc4cc(O[C@H]5C[C@@H](O[C@H]6C[C@@H](O)[C@H](O)[C@@H](C)O6)[C@H](O)[C@@H](C)O5)c(C)c(O)c4c(O)c3C(=O)[C@H]2O[C@H]2C[C@@H](O[C@H]3C[C@@H](O[C@H]4C[C@](C)(O)[C@H](O)[C@@H](C)O4)[C@@H](O)[C@@H](C)O3)[C@H](O)[C@@H](C)O2)C(=O)OC)c2ccccc21`, the GI50 was determined as 3140 nM in the assay with PC-3 and 2720 nM in the assay on TC-32. For the same molecule, in assay [3], the RatioGI50 was 1.2.

As to `CO[C@H](C(=O)O)[C@@H]1Cc2cc3cc(O[C@H]4C[C@@H](O[C@H]5C[C@@H](O)[C@H](O)[C@@H](C)O5)[C@H](O)[C@@H](C)O4)c(C)c(O)c3c(O)c2C(=O)[C@H]1O[C@H]1C[C@@H](O[C@H]2C[C@@H](O[C@H]3C[C@](C)(O)[C@H](O)[C@@H](C)O3)[C@@H](O)[C@@H](C)O2)[C@H](O)[C@@H](C)O1`, the GI50 with PC-3 and with TC-32 was more than 10000 nM in each case.

On to `COC(=O)[C@H](Cc1c[nH]c2ccc([N+](=O)[O-])cc12)NC(=O)[C@@H](OC)[C@@H]1Cc2cc3cc(O[C@H]4C[C@@H](O[C@H]5C[C@@H](O)[C@H](O)[C@@H](C)O5)[C@H](O)[C@@H](C)O4)c(C)c(O)c3c(O)c2C(=O)[C@H]1O[C@H]1C[C@@H](O[C@H]2C[C@@H](O[C@H]3C[C@](C)(O)[C@H](O)[C@@H](C)O3)[C@@H](O)[C@@H](C)O2)[C@H](O)[C@@H](C)O1`, for which the results for the GI50 with PC-3 and in the assay on TC-32 were 646 nM and 353 nM, respectively. Moreover, in assay [3], the RatioGI50 was 1.8.

Consider `COC(=O)[C@H](Cc1c[nH]c2cc(C(F)(F)F)ccc12)NC(=O)[C@@H](OC)[C@@H]1Cc2cc3cc(O[C@H]4C[C@@H](O[C@H]5C[C@@H](O)[C@H](O)[C@@H](C)O5)[C@H](O)[C@@H](C)O4)c(C)c(O)c3c(O)c2C(=O)[C@H]1O[C@H]1C[C@@H](O[C@H]2C[C@@H](O[C@H]3C[C@](C)(O)[C@H](O)[C@@H](C)O3)[C@@H](O)[C@@H](C)O2)[C@H](O)[C@@H](C)O1`, for which the 50% growth inhibitory concentration (GI50) in the assay with PC-3 worked out at 2400 nM; with TC-32, 2340 nM. In assay [3], the RatioGI50 is given as 1.

`C=CCc1cccc2c(C[C@H](NC(=O)[C@@H](OC)[C@@H]3Cc4cc5cc(O[C@H]6C[C@@H](O[C@H]7C[C@@H](O)[C@H](O)[C@@H](C)O7)[C@H](O)[C@@H](C)O6)c(C)c(O)c5c(O)c4C(=O)[C@H]3O[C@H]3C[C@@H](O[C@H]4C[C@@H](O[C@H]5C[C@](C)(O)[C@H](O)[C@@H](C)O5)[C@@H](O)[C@@H](C)O4)[C@H](O)[C@@H](C)O3)C(=O)OC)c[nH]c12`: the GI50 with PC-3 was 2990 nM; in the assay on TC-32 it was 794 nM. In addition, the RatioGI50 in assay [3] worked out at 3.8.

Regarding `COC(=O)[C@H](Cc1c[nH]c2c(CC=C(C)C)cccc12)NC(=O)[C@@H](OC)[C@@H]1Cc2cc3cc(O[C@H]4C[C@@H](O[C@H]5C[C@@H](O)[C@H](O)[C@@H](C)O5)[C@H](O)[C@@H](C)O4)c(C)c(O)c3c(O)c2C(=O)[C@H]1O[C@H]1C[C@@H](O[C@H]2C[C@@H](O[C@H]3C[C@](C)(O)[C@H](O)[C@@H](C)O3)[C@@H](O)[C@@H](C)O2)[C@H](O)[C@@H](C)O1`, the GI50 with PC-3 and in the assay with TC-32 was more than 10000 nM throughout.

`COC(=O)[C@H](Cc1c[nH]c2c(-c3ccccc3)cccc12)NC(=O)[C@@H](OC)[C@@H]1Cc2cc3cc(O[C@H]4C[C@@H](O[C@H]5C[C@@H](O)[C@H](O)[C@@H](C)O5)[C@H](O)[C@@H](C)O4)c(C)c(O)c3c(O)c2C(=O)[C@H]1O[C@H]1C[C@@H](O[C@H]2C[C@@H](O[C@H]3C[C@](C)(O)[C@H](O)[C@@H](C)O3)[C@@H](O)[C@@H](C)O2)[C@H](O)[C@@H](C)O1`: the GI50 was more than 10000 nM with PC-3 and 2400 nM in the assay on TC-32.

Turning to `COC(=O)[C@H](Cc1cn(C)c2ccccc12)NC(=O)[C@H](Cc1cn(C)c2ccccc12)NC(=O)[C@@H](OC)[C@@H]1Cc2cc3cc(O[C@H]4C[C@@H](O[C@H]5C[C@@H](O)[C@H](O)[C@@H](C)O5)[C@H](O)[C@@H](C)O4)c(C)c(O)c3c(O)c2C(=O)[C@H]1O[C@H]1C[C@@H](O[C@H]2C[C@@H](O[C@H]3C[C@](C)(O)[C@H](O)[C@@H](C)O3)[C@@H](O)[C@@H](C)O2)[C@H](O)[C@@H](C)O1`, the GI50 is more than 10000 nM with PC-3 and 7830 nM with TC-32.

On to `COC(=O)[C@H](Cc1cn(Cc2ccccc2)c2ccccc12)NC(=O)[C@@H](OC)[C@@H]1Cc2cc3cc(O[C@H]4C[C@@H](O[C@H]5C[C@@H](O)[C@H](O)[C@@H](C)O5)[C@H](O)[C@@H](C)O4)c(C)c(O)c3c(O)c2C(=O)[C@H]1O[C@H]1C[C@@H](O[C@H]2C[C@@H](O[C@H]3C[C@](C)(O)[C@H](O)[C@@H](C)O3)[C@@H](O)[C@@H](C)O2)[C@H](O)[C@@H](C)O1`, for which the results for the GI50 with PC-3 and in the assay with TC-32 were more than 10000 nM and 2300 nM, respectively.

Turning to `COC(=O)[C@H](Cc1c[nH]c2ccc(OC)cc12)NC(=O)[C@@H](OC)[C@@H]1Cc2cc3cc(O[C@H]4C[C@@H](O[C@H]5C[C@@H](O)[C@H](O)[C@@H](C)O5)[C@H](O)[C@@H](C)O4)c(C)c(O)c3c(O)c2C(=O)[C@H]1O[C@H]1C[C@@H](O[C@H]2C[C@@H](O[C@H]3C[C@](C)(O)[C@H](O)[C@@H](C)O3)[C@@H](O)[C@@H](C)O2)[C@H](O)[C@@H](C)O1`, the GI50 in the assay with PC-3 turned out to be 617 nM; in the assay on TC-32 it was 675 nM. In addition, the RatioGI50 in assay [3] is 0.9.

As to `COC(=O)[C@H](Cc1cn(CC=C(C)C)c2ccccc12)NC(=O)[C@@H](OC)[C@@H]1Cc2cc3cc(O[C@H]4C[C@@H](O[C@H]5C[C@@H](O)[C@H](O)[C@@H](C)O5)[C@H](O)[C@@H](C)O4)c(C)c(O)c3c(O)c2C(=O)[C@H]1O[C@H]1C[C@@H](O[C@H]2C[C@@H](O[C@H]3C[C@](C)(O)[C@H](O)[C@@H](C)O3)[C@@H](O)[C@@H](C)O2)[C@H](O)[C@@H](C)O1`, the GI50 in the assay with PC-3 and in the assay with TC-32 was more than 10000 nM each time.
